In ChEMBL document CHEMBL3085769, “Synthesis and evaluation of a (18)F-labeled diarylpyrazole glycoconjugate for the imaging of NTS1-positive tumors” (J Med Chem, 2013):
Activity calls are given as the source filed them. No cut-off for these calls is given here.

Legend:
[1] = tested on: Liver; experiment: Drug uptake in liver of athymic nude mouse transfected with human HT-29 cells at 4 to 8 MBq, iv after 10 to 60 mins by gamma-counting analysis; assay type: ADME, organism-based; conditions: in vivo
Summary of the method: (§1)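 Biodistribution in nude mice carrying HT29 xenografts with 7–10 mm tumor diameter. Tissues were sampled at 10, 30 and 60 min post-injection. Uptake is expressed as % ID/g, and tumor-to-organ ratios were also calculated. Values are mean ± SD from two animals.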

[2] = tested on: Blood; experiment: Drug uptake in blood of athymic nude mouse transfected with human HT-29 cells at 4 to 8 MBq, iv after 10 to 60 mins by gamma-counting analysis; assay type: ADME, organism-based; conditions: in vivo; summary of the method: as §1
[3] = Metabolic stability in blood of athymic nude mouse transfected with human HT-29 cells at 4 to 8 MBq, iv after 10 mins by radio-HPLC analysis; assay type: ADME, organism-based; conditions: read-out: Stability
Summary of the method: (§2)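 Blood samples were taken from HT29 xenografted nude mice at 10 and 30 min post-injection. Intact tracer was quantified by radio-HPLC. Radiochemical purity of the injected tracer was above 99% by radio-HPLC.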

[4] = tested on: Tumour; experiment: Drug uptake in tumor of athymic nude mouse transfected with human HT-29 cells at 1 to 3 MBq, iv after 45 to 65 mins by PET imaging analysis in presence of SR142948A; assay type: ADME, organism-based, Neoplasm; conditions: in vivo
Summary of the method: (§3)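 Small-animal PET of HT29 xenografted nude mice (tumor diameter 7–10 mm), with images taken 45–65 min post-injection. Tumor uptake was quantified by μPET as % ID/g. For blocking, 3 mg/kg of the […] NTS1 ligand SR142948A was co-injected with the tracer. Values are mean ± SEM from 4 animals.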

[5] = tested on: Tumour; experiment: Drug uptake in tumor of athymic nude mouse transfected with human HT-29 cells at 1 to 3 MBq, iv after 45 to 65 mins by PET imaging analysis; assay type: ADME, organism-based, Neoplasm; conditions: in vivo; summary of the method: as §3
[6] = tested on: Nucleic Acid; experiment: Ratio of drug uptake in tumor to kidney of athymic nude mouse transfected with human HT-29 cells at 4 to 8 MBq, iv after 60 mins by gamma-counting analysis; assay type: ADME, organism-based; conditions: in vivo, 1 h
Summary of the method: (§4)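 [18F]-labelled tracer (radiochemical purity >99% by radio-HPLC) injected into nude mice bearing HT29 xenografts with 7–10 mm tumour diameter. Organ and tumour uptake were measured as % ID/g at 10, 30 and 60 min post-injection. Tumour-to-organ ratios were derived from these values and reported as mean ± SD of two animals.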

[7] = tested on: Nucleic Acid; experiment: Ratio of drug uptake in tumor to blood of athymic nude mouse xenografted with human HT-29 cells at 4 to 8 MBq, iv after 10 to 60 mins by gamma-counting analysis; assay type: ADME, organism-based; conditions: tumour; summary of the method: as §4
[8] = tested on: Tumour; experiment: Drug uptake in tumor of athymic nude mouse xenografted with human HT-29 cells at 4 to 8 MBq, iv after 60 mins by gamma-counting analysis; assay type: ADME, organism-based, Neoplasm; conditions: in vivo, 1 h; summary of the method: as §1
[9] = tested on: Tumour; experiment: Drug uptake in tumor of athymic nude mouse xenografted with human HT-29 cells at 4 to 8 MBq, iv after 10 mins by gamma-counting analysis; assay type: ADME, organism-based, Neoplasm; conditions: in vivo; summary of the method: as §1
[10] = tested on: Kidney; experiment: Drug uptake in kidney of athymic nude mouse xenografted with human HT-29 cells at 4 to 8 MBq, iv after 10 to 60 mins by gamma-counting analysis; assay type: ADME, organism-based; conditions: in vivo; summary of the method: as §1
[11] = tested on: Brain; experiment: Drug uptake in Sprague-Dawley rat brain by autoradiography; assay type: ADME, tissue-based; conditions: in vivo
[12] = Metabolic stability in blood of athymic nude mouse xenografted with human HT-29 cells at 4 to 8 MBq, iv after 30 mins by radio-HPLC analysis; assay type: ADME, organism-based; conditions: read-out: Stability; summary of the method: as §2
[13] = Octanol-water partition coefficient, log D of the compound at pH 7.4 by gamma-counting analysis; assay type: physicochemical
[14] = tested on: Serum; experiment: Metabolic stability in human serum after 5 to 180 mins by radio-HPLC analysis; assay type: ADME, cell-free
[15] = target: Neurotensin receptor type 2 (Homo sapiens, UniProt O95665); experiment: Displacement of [3H]NT(8 to 13) from human NTS2 receptor expressed in HEK293 cells; assay type: cell-based
[16] = target: Neurotensin receptor type 1 (Homo sapiens, UniProt P30989); experiment: Displacement of [3H]neurotensin from human NTS1 receptor expressed in CHO cells; assay type: cell-based
[17] = target: Neurotensin receptor type 1 (Rattus norvegicus) (UniProt P20789); experiment: Binding affinity to NTS1 receptor in Sprague-Dawley rat brain at 10 MBq after 60 mins by autoradiography in presence of neurotensin; conditions: 10 M, tested as the 18F-labelled form
[18] = target: T1, Neurotensin receptor type 2 (Rattus norvegicus) (UniProt Q63384); experiment: Binding affinity to NTS2 receptor in Sprague-Dawley rat brain cortex at 10 MBq after 60 mins by autoradiography in presence of H-Arg-Arg-Pro-N-h-Tyr-Ile-Leu-OH; conditions: 10 M, tested as the 18F-labelled form
T1 sequence (whole entry): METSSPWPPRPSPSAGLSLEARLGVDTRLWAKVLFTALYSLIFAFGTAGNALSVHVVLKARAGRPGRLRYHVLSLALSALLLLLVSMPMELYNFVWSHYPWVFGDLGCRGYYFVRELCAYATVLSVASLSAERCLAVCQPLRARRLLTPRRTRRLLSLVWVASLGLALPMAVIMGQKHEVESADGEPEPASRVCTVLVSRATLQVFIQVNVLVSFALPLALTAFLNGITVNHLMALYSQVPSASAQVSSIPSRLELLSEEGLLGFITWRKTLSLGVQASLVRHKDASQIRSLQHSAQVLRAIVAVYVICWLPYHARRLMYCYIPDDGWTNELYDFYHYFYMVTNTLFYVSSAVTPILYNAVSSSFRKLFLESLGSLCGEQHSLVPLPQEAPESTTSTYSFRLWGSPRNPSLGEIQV

[19] = target: Neurotensin receptor type 1 (Rattus norvegicus) (UniProt P20789); experiment: Binding affinity to NTS1 receptor in Sprague-Dawley rat brain at 10 MBq after 60 mins by autoradiography in presence of H-Arg-Arg-Pro-N-h-Tyr-Ile-Leu-OH; conditions: 10 M, tested as the 18F-labelled form
[20] = target: Neurotensin receptor type 1 (Rattus norvegicus) (UniProt P20789); experiment: Binding affinity to NTS1 receptor in Sprague-Dawley rat brain at 10 MBq after 60 mins by autoradiography; conditions: 10 M, tested as the 18F-labelled form

Sequence of Neurotensin receptor type 1 (Rattus norvegicus) (P20789 whole entry): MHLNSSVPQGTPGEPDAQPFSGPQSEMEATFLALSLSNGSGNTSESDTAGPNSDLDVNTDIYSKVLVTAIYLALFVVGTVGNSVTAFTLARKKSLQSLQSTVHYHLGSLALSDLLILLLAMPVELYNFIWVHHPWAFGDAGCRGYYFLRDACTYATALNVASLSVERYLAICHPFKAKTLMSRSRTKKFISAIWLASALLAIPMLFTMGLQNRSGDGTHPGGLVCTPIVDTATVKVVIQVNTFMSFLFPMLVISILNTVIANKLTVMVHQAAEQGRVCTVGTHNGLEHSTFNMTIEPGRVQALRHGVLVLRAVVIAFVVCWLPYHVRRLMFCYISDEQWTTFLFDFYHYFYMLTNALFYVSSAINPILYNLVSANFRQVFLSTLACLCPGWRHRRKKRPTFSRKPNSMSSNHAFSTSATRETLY
Sequence of Neurotensin receptor type 1 (P30989 whole entry): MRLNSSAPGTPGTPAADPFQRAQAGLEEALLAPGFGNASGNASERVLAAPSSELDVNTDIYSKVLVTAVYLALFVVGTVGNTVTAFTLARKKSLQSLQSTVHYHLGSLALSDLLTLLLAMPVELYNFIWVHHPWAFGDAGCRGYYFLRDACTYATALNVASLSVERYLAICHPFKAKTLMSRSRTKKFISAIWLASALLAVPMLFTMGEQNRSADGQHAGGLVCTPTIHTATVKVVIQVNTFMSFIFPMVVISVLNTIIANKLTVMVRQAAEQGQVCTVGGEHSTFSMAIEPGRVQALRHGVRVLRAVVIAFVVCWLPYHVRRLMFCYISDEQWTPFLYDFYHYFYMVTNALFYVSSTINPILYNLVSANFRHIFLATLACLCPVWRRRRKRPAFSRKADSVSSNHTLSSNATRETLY
Sequence of Neurotensin receptor type 2 (O95665 whole entry): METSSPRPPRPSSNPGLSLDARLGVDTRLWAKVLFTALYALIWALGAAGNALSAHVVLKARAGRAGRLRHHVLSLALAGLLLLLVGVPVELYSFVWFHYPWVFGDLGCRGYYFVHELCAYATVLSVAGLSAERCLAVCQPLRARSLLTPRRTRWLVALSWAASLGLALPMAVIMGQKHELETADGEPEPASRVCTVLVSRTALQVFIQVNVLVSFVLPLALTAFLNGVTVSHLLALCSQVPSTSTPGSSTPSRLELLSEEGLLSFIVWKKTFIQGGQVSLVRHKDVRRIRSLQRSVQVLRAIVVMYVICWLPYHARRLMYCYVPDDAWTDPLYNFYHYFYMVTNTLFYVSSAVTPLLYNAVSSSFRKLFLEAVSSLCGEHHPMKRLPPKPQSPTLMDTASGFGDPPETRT

Row | Drug uptake [1] | Drug uptake [2] | remaining at 10 min [3] [%] | Drug uptake [4] | Drug uptake [5] | Ratio [6] | Ratio [7] | Drug uptake [8] [% ID/g] | Drug uptake [9] [% ID/g] | Drug uptake [10] | Drug uptake [11] | remaining at 0.5 h [12] [%] | logD [13] | Stability [14] | Ki [15] [nM] | Ki [16] [nM] | Activity [17] | Activity [18] | Activity [19] | Activity [20] | SMILES
1 | Not Active | Not Active | > 98 | Not Active | Active | 8 | 0.3 | 0.74 | 0.84 | Active | Not Active | > 98 | -0.24 | Stable |  |  |  |  |  |  | COc1cccc(OC)c1-c1cc(C(=O)NC2(C(=O)O)C3CC4CC(C3)CC2C4)nn1-c1ccc(C(=O)N(C)CCCN(C)CCCCc2cn([C@@H]3O[C@H](CO)[C@@H](O)[C@H](O)[C@H]3[18F])nn2)cc1C(C)C (some centres not stated)
2 |  |  |  |  |  |  |  |  |  |  |  |  |  |  | 74 | 1 |  |  |  |  | COc1cccc(OC)c1-c1cc(C(=O)NC2(C(=O)O)C3CC4CC(C3)CC2C4)nn1-c1ccc(C(=O)N(C)CCCN(C)C)cc1C(C)C (configuration not stated)
3 |  |  |  |  |  |  |  |  |  |  |  |  |  |  | 69 | 0.98 | Active | Active | Active | Active | COc1cccc(OC)c1-c1cc(C(=O)NC2(C(=O)O)C3CC4CC(C3)CC2C4)nn1-c1ccc(C(=O)N(C)CCCN(C)CCCCc2cn([C@@H]3O[C@H](CO)[C@@H](O)[C@H](O)[C@H]3F)nn2)cc1C(C)C (some centres not stated)
